# Shown are actives, neighbours in structure and some others; about 4.3% of the full set was active somewhere.
# CAL PDZ FP-1: inhibitors of human CAL PDZ peptide binding; purified CAL PDZ, TMR-peptide fluorescence polarization, 1 h; AID 602252; hit rate 0.92% among 300,000; Q9HD26; inhibition, % at 24.9 µM;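 active means mean inhibition of at least 30% with at least half of replicates also reaching 30%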
# Rtt109 HAT inh: blocks Candida albicans Rtt109/Vps75 acetyltransferase activity. Q5AAJ8. purified Rtt109/Vps75, ThioGlo CoA-SH fluorescence, 4 h. inhibition, % at 34.9 µM. hit rate 0.16% among 330,000;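 active means inhibition of at least 50% in every replicate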
# Target sequence (Q5AAJ8 whole entry, looked up): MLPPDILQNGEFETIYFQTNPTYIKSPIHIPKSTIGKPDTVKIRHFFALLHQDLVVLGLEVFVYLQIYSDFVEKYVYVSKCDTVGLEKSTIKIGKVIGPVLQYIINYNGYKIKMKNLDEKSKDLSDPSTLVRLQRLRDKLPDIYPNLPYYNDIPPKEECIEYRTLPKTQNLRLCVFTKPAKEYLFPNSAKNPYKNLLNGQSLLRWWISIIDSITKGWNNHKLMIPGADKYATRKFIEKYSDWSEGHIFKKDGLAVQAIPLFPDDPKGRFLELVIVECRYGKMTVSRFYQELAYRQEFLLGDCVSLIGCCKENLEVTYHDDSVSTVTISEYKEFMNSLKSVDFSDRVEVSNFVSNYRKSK
# CAL PDZ FP-2: human CAL PDZ-peptide interaction inhibition | hit rate 0.02% among 330,000 | AID 504414 | Q9HD26 | purified CAL PDZ, TMR-peptide fluorescence polarization, 1 h | inhibition, % at 20 µM;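 active means highest replicate inhibition of at least 40%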
#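 Material: tagged CAL PDZ domain; buffer or medium: 25 mM sodium phosphate pH 7.4, 150 mM NaCl, TCEP, IgG, Thesit; compound dosing: single point, 20 µM; schedule: 1 h incubation at room temperature before polarization reading; measured by: FP readout, S and P plane fluorescence; read-out basis: percent inhibition from loss of millipolarization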
# Dyrk1A ADPGlo: inhibitors of rat Dyrk1A kinase. Q63470. ADP-Glo luminescence, NFATc1 peptide. inhibition, % at 12.5 µM. hit rate 0.43% among 310,000. AID 504441; in the data active means inhibition above about 50%
# ALR H2O2 inh: inhibitors of human sulfhydryl oxidase ALR. purified ALR, DTT oxidation, H2O2 HRP-luminol luminescence. AID 485317. hit rate 3.8% among 290,000. P55789. inhibition, % (no concentration beside the values);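 active means mean replicate inhibition above about 79%, with every replicate also reaching it, limit read from the data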
# Target sequence (P55789 whole entry, looked up): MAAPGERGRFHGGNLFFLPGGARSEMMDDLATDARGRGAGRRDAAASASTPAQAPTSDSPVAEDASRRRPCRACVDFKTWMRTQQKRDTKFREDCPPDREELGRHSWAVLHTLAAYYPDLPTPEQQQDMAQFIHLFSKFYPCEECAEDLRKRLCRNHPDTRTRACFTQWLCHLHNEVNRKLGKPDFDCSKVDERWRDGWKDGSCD
# Hits are given with their value; . = inactive; ? = inconclusive; / = no result given.
SMILES,CAL PDZ FP-1,Rtt109 HAT inh,CAL PDZ FP-2,Dyrk1A ADPGlo,ALR H2O2 inh
CCC1=NN(C(=O)CCc2ccc3c(c2)OCO3)C(O)(C(F)(F)F)C1 (centres undefined),/,.,.,.,.
Cc1c(N=C2NN=C(c3ccc(Cl)cc3)CS2)c(=O)n(-c2ccccc2)n1C,.,.,.,.,97
O=CN/C=C/c1cc(O)ccc1O,.,.,.,.,98.2
COc1ccnc(Nc2ccc(C)c(C)c2)c1C#N,.,.,.,.,.
C=CCn1c(SCC(=O)c2ccc(OC)cc2)nnc1-c1ccc2c(c1)OCO2,.,/,.,.,98
COc1ccc(C(=O)NNC2=CC(=O)CC(C)(C)C2)cc1,.,.,.,.,.
NC(=O)NC(=O)COC(=O)c1sc2ccccc2c1Cl,.,.,.,.,.
O=[N+]([O-])c1ccc(O)c(/C=N/Nc2nn[nH]n2)c1,.,.,.,.,84
N#Cc1c(NC(=O)C(=O)NCCCN2CCOCC2)sc2c1CCCC2,.,.,.,.,96
Cc1cc(C)n(-c2cc(O)c(-n3nc(C)cc3C)cc2O)n1,.,.,.,.,89
Cc1ccc(S(=O)(=O)Nc2c(NC3CCCCC3)c3ccccc3oc2=O)c(C)c1,.,.,.,.,.
Cc1nc(N)sc1-c1csc(N(C)c2ccc(O)cc2)n1,.,.,.,.,.
Cc1cc(C(=O)Nc2sc3c(c2C#N)CCC3)no1,.,.,.,.,.
C#CCOCCOCCOCCNc1nc(N2CCN(C(=O)[C@H](CCCN=C(N)N)n3cc(C(N)[C@@H](C)CC)nn3)CC2)nc(N2CCN(C(=O)[C@H](CCC(=O)O)n3cc([C@@H](N)CCCCN)nn3)CC2)n1 (some centres undefined),.,.,.,.,.
CC(C)CC(=O)NC(=S)Nc1ccc(S(=O)(=O)NC(C)(C)C)cc1,.,55,.,.,.
COc1ccc(/C=C2/C(=O)N(c3c(F)c(F)c(F)c(F)c3F)N=C2C)cc1,.,.,.,.,90
C(=N\Nc1ccccn1)/c1ccc2c(c1)OCCO2,.,.,.,.,98
O=C(COc1ccc(Cl)cc1Cl)NC(=S)N1CCCc2ccccc21,.,.,.,.,98
CCC(C(=O)N1CCN(c2cccc(Cl)c2)CC1)c1ccccc1 (centres undefined),.,.,/,.,.
CCc1noc(C)c1C(=O)NNC(=O)c1ccccc1,/,.,.,.,/
O=C(CCc1ccc(S(=O)(=O)N2CCOCC2)cc1)N1CCc2ccccc2C1,.,.,.,.,.
O=C(NN1CCN(Cc2ccccc2)CC1)c1ccc(Cl)cc1,.,/,.,.,.
O=C(O)CC1c2ccccc2C=Cc2ccccc21,.,.,.,.,.
CCOP(=O)(OCC)/C(C#N)=C(\O)c1ccc(OC)cc1,.,.,.,.,.
O=C1N[C@@H](Cc2c[nH]c3ccccc23)COC(=O)[C@@H](Cc2ccc(F)cc2)CC/C=C/C[C@@H]1CC(=O)N(CCO)Cc1ccccc1,.,.,.,.,/
SMILES,CAL PDZ FP-1,Rtt109 HAT inh,CAL PDZ FP-2,Dyrk1A ADPGlo,ALR H2O2 inh
C=CCn1c(C(CCCC)CC(O)COCCC)n[nH]c1=S (centres undefined),.,.,.,.,91.8
Cc1ccccc1C(=O)OC(C)CN1CCN(C)CC1 (centres undefined),115.9,.,.,.,.
Cn1c(SCC(=O)c2ccccc2)nnc1-c1cccs1,.,.,.,.,.
Cc1cc(F)ccc1S(=O)(=O)Nc1ccccc1C(=O)Nc1ncn[nH]1,.,.,/,.,.
C=CCn1c(C(CCCC)CC(O)COCC(C)C)n[nH]c1=S (centres undefined),.,/,.,.,.
CCOc1ccc(N(C)C(=O)CCc2nnc3ccc(N4CCCCC4)nn23)cc1,.,.,.,/,.
CCCOc1ccc(CSC(=N)N)cc1C(=O)OC,/,.,.,.,98.7
CCN(CC)S(=O)(=O)c1ccc(C)c(NC(=O)CSc2nc3ccc(C)cc3[nH]2)c1,.,.,.,.,.
C(=N/N1CCN(c2ccccc2)CC1)/c1ccncc1,.,.,.,/,97
COc1ccc(CCC(=O)NCC(c2ccco2)N2CCc3ccccc32)cc1 (centres undefined),.,.,.,.,87
CC1(C)C(=S)N(Cc2ccccc2)c2ccccc21,44,.,.,.,.
CC(=O)Nc1ccc(N2CC(C)(C)C2=O)cc1,/,.,.,.,.
COc1ccccc1-c1noc(CCC(=O)NC2CCCCC2)n1,.,.,.,.,.
Cc1ccc2[nH]cc(CCNC(=O)Nc3ccccc3)c2c1,/,.,.,.,98
COc1ccc(OCC(=O)Nc2ccc3c(c2)nc2n3CCSC2)cc1,.,.,.,.,.
COc1ccccc1NC(=O)C(Sc1ccccc1)c1ccccc1 (centres undefined),.,.,.,.,84.2
N#C/C(=C\c1cccc([N+](=O)[O-])c1)C(=O)NCc1cccnc1,.,.,.,.,/
COc1cccc(-c2csc(NC3OC(=O)c4c3ccc(OC)c4OC)n2)c1 (centres undefined),/,/,/,/,97.3
CS(=O)(=O)C1=NSC2=NC(=O)/C(=C\c3ccc(OC(=O)c4ccco4)c(Br)c3)C(=N)N21,/,.,.,.,.
O=C(CSc1nnc(-c2ccc(O)cc2)n1Cc1ccco1)c1ccccc1,.,.,.,.,94.0
Cc1ccc(N2CC(c3nc4ccccc4n3C)CC2=O)cc1 (centres undefined),30.5,.,.,/,/
O=S(=O)(Nc1ccc(N2CCOCC2)cc1)c1ccc(F)cc1,.,.,.,/,?
CCc1ccc(NC(=S)Nn2cnnc2)cc1,63,.,.,.,.
CN(CCC#N)CC(=O)Nc1ccc(NC(=O)CN(C)CCC#N)cc1,39,.,.,/,.
O=C(CN1CCCCC1)Nc1ccc(N2CCCCCC2)cc1,/,.,.,.,99
SMILES,CAL PDZ FP-1,Rtt109 HAT inh,CAL PDZ FP-2,Dyrk1A ADPGlo,ALR H2O2 inh
CCOc1ccc(NC(=S)N(CCc2c(C)[nH]c3ccc(C)cc23)Cc2cccnc2)cc1,/,.,.,.,/
Cc1nc(C)c(-c2csc(Nc3ccc(O)cc3C)n2)s1,.,?,.,.,99.2
COc1ccc(C(=O)Nc2ccnc(-c3cccnc3)n2)cc1,.,.,.,.,.
C[C@@H]1ON(C)[C@H]2C[C@H]3c4cc(-c5cccc(F)c5)ccc4CCN3C(=O)[C@@H]12,.,.,.,/,/
Cc1cc(=O)oc2c(C)c(OC(C)C(=O)Nc3ccc(N4CCC(C)CC4)cc3)ccc12 (centres undefined),.,.,.,.,.
CC(C)(C)c1ccc(/C=N/N2CCN(c3ccccn3)CC2)cc1,53,.,.,/,.
CC(=O)Nc1cccc(C(=O)/C=C/c2ccc(N(C)C)cc2)c1,.,.,.,.,99
CCN(CC)S(=O)(=O)c1ccc(C)c(NC(=O)CNCCN(C(C)C)C(C)C)c1,.,.,.,.,.
Cc1cc(C)n(CCCNC(=O)CCNS(=O)(=O)c2ccccc2C(F)(F)F)n1,.,.,.,.,.
